In ChEMBL document CHEMBL1148737, “Quantitative structure-activity relationship studies of [(biphenyloxy)propyl]isoxazole derivatives. Inhibitors of human rhinovirus 2 replication” (J Med Chem, 2007) one finds logIC50, logSI and logCC50 data, which are given here for 21 compounds.

One data set relates to rhinovirus A2. Nature of the data set: Antiviral activity against HRV2 in HeLa cells by CPE assay. The data set is classed as functional. More on the design: unit not given here. Summed up: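 HRV-2 stock grown in HeLa cells. 1-day-old confluent HeLa monolayers were given compound in test medium (2% NCS) plus virus at MOI 0.01 after medium removal. CPE was scored 72 h post-infection by crystal violet uptake, with six uninfected and six infected untreated wells per plate and pleconaril as reference. IC50 was taken from mean dose-response curves of at least three separate experiments.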

Data set [1] is described as follows: Selectivity index, ratio of CC50 for HeLa cells to IC50 for HRV2. The data set is classed as functional. In outline:
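Computed as CC50 (HeLa, 72 h crystal violet viability) divided by IC50 (HRV-2 CPE inhibition in HeLa, 72 h), both in µg/mL.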

Another data set relates to HeLa. As to the kind of experiment: Cytotoxicity against human HeLa cells. The data set is classed as cell-based. More on the design: unit not given here. Summed up: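 2-day-old confluent HeLa monolayers were exposed to serial 2-fold compound dilutions for 72 h at 37 °C, 5% CO2. Cells were fixed and stained with crystal violet formalin, and the dye was extracted and read at 550/630 nm. Viability was expressed as percent of the mean of six mock-treated controls. CC50 is the concentration cutting viability by 50%.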

Structures are written as SMILES.

The compound `Cc1ccc(C)c(-c2cc(C)c(OCCCc3cc(C)no3)c(C)c2)c1` had a logIC50 with rhinovirus A2 of 1.06. For the same compound, in data set [1], the logSI turned out to be 0.6. In addition, the logCC50 in the data set on HeLa worked out at 1.7.
The like results for `Cc1cc(CCCOc2c(C)cc(-c3ccc(Br)cc3)cc2C)on1` were, in that order, -0.15, 0.85 and 0.68.
Taken in the same sequence, the figures for `Cc1cc(CCCOc2c(C)cc(-c3ccc(F)cc3F)cc2C)on1` were -2.3, 3.2 and 0.9.
Taken in the same sequence, the figures for `Cc1cc(CCCOc2c(C)cc(-c3ccc(C)c(C)c3)cc2C)on1` were -1.31, 1.97 and 0.66.
With `Cc1cc(CCCOc2c(C)cc(-c3ccc(F)cc3)cc2C)on1`, in the data set with rhinovirus A2, the logIC50 is recorded as -2.05. For the same compound, in data set [1], the logSI is given as 3.74. This compound also registered a logCC50 in the data set with HeLa of 1.7.
In the data set on rhinovirus A2, `Cc1cc(CCCOc2c(C)cc(-c3noc(C(F)(F)F)n3)cc2C)on1` [PLECONARIL] yielded a logIC50 of -1.7. Moreover, the logSI in data set [1] is on record as 2.8. Besides, the logCC50 in the data set with HeLa is given as 1.1.
Taken in the same sequence, the figures for `Cc1cc(CCCOc2c(C)cc(-c3cc(F)c(F)c(F)c3)cc2C)on1` were -1.46, 3.34 and 1.88.
Taken in the same sequence, the figures for `Cc1cc(CCCOc2c(C)cc(-c3cc(C(F)(F)F)cc(C(F)(F)F)c3)cc2C)on1` were 1.7, 0 and 1.7.
Taken in the same sequence, the figures for `Cc1cc(CCCOc2c(C)cc(-c3ccc(C=O)cc3)cc2C)on1` were -1.09, 2.09 and 1.
`Cc1cc(CCCOc2c(C)cc(-c3ccccc3C)cc2C)on1`: the logIC50 in the data set on rhinovirus A2 is listed as -1.09. Besides, the logSI in data set [1] stood at 1.76. Moreover, in the data set on HeLa, the logCC50 is recorded as 0.66.
Taken in the same sequence, the figures for `Cc1cc(CCCOc2c(C)cc(-c3cccc(F)c3)cc2C)on1` were -1.4, 2.36 and 0.96.
As to `Cc1cc(CCCOc2c(C)cc(-c3ccc(F)c(C)c3)cc2C)on1`, in the data set with rhinovirus A2, the logIC50 is given as -1.82. For the same compound, in data set [1], the logSI is 3.1. The logCC50 in the data set with HeLa amounted to 1.28.
Taken in the same sequence, the figures for `Cc1cc(CCCOc2c(C)cc(-c3cccc([N+](=O)[O-])c3)cc2C)on1` were -1.47, 2.25 and 0.79.
Taken in the same sequence, the figures for `C=Cc1ccc(-c2cc(C)c(OCCCc3cc(C)no3)c(C)c2)cc1` were -0.9, 3.2 and 2.3.
The like results for `COc1cc(-c2cc(C)c(OCCCc3cc(C)no3)c(C)c2)cc(OC)c1OC` were, in that order, -0.54, 1.53 and 1.
In turn, `Cc1cc(CCCOc2c(C)cc(-c3ccc(-c4ccccc4)cc3)cc2C)on1` registered a logIC50 in the data set with rhinovirus A2 of 1.7. In data set [1], the logSI was found to be 0. For the same compound, the logCC50 in the data set with HeLa is 1.7.
In the data set with rhinovirus A2, `Cc1cc(CCCOc2c(C)cc(-c3cccc(C(F)(F)F)c3)cc2C)on1` gave a logIC50 of -1.24. Further, the logSI in data set [1] was determined as 2.32. In the data set on HeLa, this compound displayed a logCC50 of 1.08.
Taken in the same sequence, the figures for `Cc1cc(CCCOc2c(C)cc(-c3ccc(OC(F)(F)F)cc3)cc2C)on1` were 0.05, 1 and 1.03.
Taken in the same sequence, the figures for `Cc1cc(CCCOc2c(C)cc(-c3cccc4ccccc34)cc2C)on1` were -0.2, 1.16 and 0.96.
The like results for `CC(=O)c1ccc(-c2cc(C)c(OCCCc3cc(C)no3)c(C)c2)cc1` were, in that order, -0.63, 2.33 and 1.7.
Compound `Cc1cc(CCCOc2c(C)cc(-c3ccc(C(F)(F)F)cc3)cc2C)on1` displayed a logIC50 with rhinovirus A2 of -0.97. In addition, in data set [1], the logSI came to 2.05. The compound also registered a logCC50 in the data set with HeLa of 1.08.
